Source: publication PMC3609949 (Journal of the American Chemical Society, 2013)
Where a SMILES comes first, the peptide text is derived from it. The star is where a group is joined. X1 = CC[C@@]1(OC(=O)CCCS*)C(=O)OCc2c1cc1n(c2=O)Cc2cc3ccccc3nc2-1

Experiment: TEM imaging of self-assembled nanostructures in water
Format: physicochemical
Settings: 50 μM in water, stained with 2% uranyl acetate
Procedure, shortened: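 Negative-stain TEM using 2% aqueous uranyl acetate to enhance contrast. Most stained samples were imaged at 50 μM. Some other images were taken at 1 mM, and one panel is listed at both 50 μM and 100 μM. Filament widths are given as value ± spread.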

CC[C@H](C)[C@H](NC(=O)[C@H](CCC(N)=O)NC(=O)[C@@H](NC(=O)CNC(=O)[C@H](CSSCCCC(=O)O[C@]1(CC)C(=O)OCc2c1cc1n(c2=O)Cc2cc3ccccc3nc2-1)NC(C)=O)C(C)C)C(=O)N[C@H](C(=O)N[C@@H](Cc1ccc(O)cc1)C(=O)N[C@@H](CCCCN)C(=O)N[C@@H](CCCCN)C(N)=O)C(C)C [mCPT-buSS-Tau] (Ac-C(X1)GVQIVYKK-NH2; N-terminus and C-terminus assumed)
width of self-assembled filaments/nanotubes: 6.7 ± 1 nm
